Measured values published in ChEMBL document CHEMBL4007469, “Design and synthesis of dalbergin analogues and evaluation of anti-osteoporotic activity” (Bioorg Med Chem Lett, 2017).
The source made the active and inactive calls. No cut-off for these calls is given here.

Tests used:
[1] = Induction of osteoblast differentiation in mouse calvarial cells assessed as compound concentration required for maximum increase in ALP activity using PNPP as substrate after 48 hrs; format: functional, Calvarial cell
[2] = Induction of osteoblast differentiation in mouse calvarial cells assessed as increase in ALP activity using PNPP as substrate after 48 hrs; format: functional, cell-based; conditions: Calvarial cell
Calvarial cell = assay: Induction of mineralization in mouse calvarial cells assessed as calcium nodule formation at Emax incubated for 12 days by alizarin red-S staining based spectrophotometric method; format: functional
Outline: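 Primary mouse calvarial osteoblasts treated with or without compound for 12 days, fixed in 4% formaldehyde, stained with alizarin red-S, and the stain extracted and quantified by the acetic acid method.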

SMILES	EC50 [2]	Concentration giving maximal ALP increase [1]	Activity (Calvarial cell)
CCN1CCN(CCOc2cc3c(-c4ccccc4)cc(=O)oc3cc2OC)CC1	0.0136 µM	1 pM	Active
COc1cc2oc(=O)cc(-c3ccccc3)c2cc1OCCCCCN1CCOCC1	0.9 µM	10000 pM	Active
COc1cc2oc(=O)cc(-c3ccccc3)c2cc1OCCCCCN1CCCCC1	0.0108 µM	1 pM	Active
CCN1CCN(CCCOc2cc3c(-c4ccccc4)cc(=O)oc3cc2OC)CC1	0.0279 µM	10000 pM	–
COc1cc2oc(=O)cc(-c3ccccc3)c2cc1OCCCBr	0.0059 µM	100 pM	Active
COc1cc2oc(=O)cc(-c3ccccc3)c2cc1OCCCN1CCN(C)CC1	0.00942 µM	100 pM	–
COc1cc2oc(=O)cc(-c3ccccc3)c2cc1OC(=O)c1ccc(Br)cc1	0.0008 µM	1e+06 pM	–

More lines, in order of falling EC50 [2], values ahead:

EC50 [2]	SMILES	Concentration giving maximal ALP increase [1]	Activity (Calvarial cell)
12.4 µM	CCN1CCN(CCCCCOc2cc3c(-c4ccccc4)cc(=O)oc3cc2OC)CC1	–	–
0.0194 µM	COc1cc2oc(=O)cc(-c3ccccc3)c2cc1OCCCl	1 pM	–
0.0148 µM	COc1cc2oc(=O)cc(-c3ccccc3)c2cc1OCCN1CCN(C)CC1	1 pM	Active
0.0117 µM	COc1cc2oc(=O)cc(-c3ccccc3)c2cc1OCCN1CCOCC1	1 pM	Active
0.0076 µM	COc1cc2oc(=O)cc(-c3ccccc3)c2cc1OCCCN1CCCCC1	1 pM	Active
0.0074 µM	COc1cc2oc(=O)cc(-c3ccccc3)c2cc1OC(=O)Cc1cccs1	10000 pM	–
0.0057 µM	COc1cc2oc(=O)cc(-c3ccccc3)c2cc1OCCCCCBr	10000 pM	Active
0.0011 µM	C/C=C(\C)C(=O)Oc1cc2c(-c3ccccc3)cc(=O)oc2cc1OC	1e+06 pM	–
